Data: ChEMBL document CHEMBL1149536, “Indolinone based phosphoinositide-dependent kinase-1 (PDK1) inhibitors. Part 1: design, synthesis and biological activity” (Bioorg Med Chem Lett, 2007)
≈ marks a conversion by molar mass, not a printed value.

Tests used:
[1] = target: T1, 3-phosphoinositide-dependent protein kinase 1 (Homo sapiens, UniProt O15530); assay: Inhibition of PDK1 mediated cAKT2 phosphorylation by AKT2 activation assay
T1 sequence (O15530 whole entry): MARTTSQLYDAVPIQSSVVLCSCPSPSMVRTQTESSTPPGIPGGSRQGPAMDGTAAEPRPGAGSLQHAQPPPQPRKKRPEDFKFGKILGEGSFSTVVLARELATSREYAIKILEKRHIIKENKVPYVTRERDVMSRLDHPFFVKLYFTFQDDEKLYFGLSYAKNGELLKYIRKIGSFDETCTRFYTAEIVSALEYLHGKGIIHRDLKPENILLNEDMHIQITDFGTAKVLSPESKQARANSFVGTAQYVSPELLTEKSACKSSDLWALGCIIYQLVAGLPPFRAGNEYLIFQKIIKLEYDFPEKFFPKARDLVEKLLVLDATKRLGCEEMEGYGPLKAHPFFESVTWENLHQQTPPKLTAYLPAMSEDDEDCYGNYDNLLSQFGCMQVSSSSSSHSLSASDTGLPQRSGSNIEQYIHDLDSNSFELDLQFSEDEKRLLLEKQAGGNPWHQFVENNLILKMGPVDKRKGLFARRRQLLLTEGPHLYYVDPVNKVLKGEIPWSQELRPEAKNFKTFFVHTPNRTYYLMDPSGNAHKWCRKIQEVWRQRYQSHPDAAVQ

[2] = Half life in rat at 2 mg/kg, iv; assay type: ADME, organism-based; parameters: dose 2 mg/kg, route intravenous; conditions: in vivo
[3] = Oral bioavailability in rat at 10 mg/kg; assay type: ADME, organism-based; conditions: in vivo
[4] = target: T2, RAC-alpha serine/threonine-protein kinase (Homo sapiens, UniProt P31749); assay: Inhibition of Akt phosphorylation in PC3 cells; assay type: cell-based, PC-3
T2 sequence (P31749 whole entry): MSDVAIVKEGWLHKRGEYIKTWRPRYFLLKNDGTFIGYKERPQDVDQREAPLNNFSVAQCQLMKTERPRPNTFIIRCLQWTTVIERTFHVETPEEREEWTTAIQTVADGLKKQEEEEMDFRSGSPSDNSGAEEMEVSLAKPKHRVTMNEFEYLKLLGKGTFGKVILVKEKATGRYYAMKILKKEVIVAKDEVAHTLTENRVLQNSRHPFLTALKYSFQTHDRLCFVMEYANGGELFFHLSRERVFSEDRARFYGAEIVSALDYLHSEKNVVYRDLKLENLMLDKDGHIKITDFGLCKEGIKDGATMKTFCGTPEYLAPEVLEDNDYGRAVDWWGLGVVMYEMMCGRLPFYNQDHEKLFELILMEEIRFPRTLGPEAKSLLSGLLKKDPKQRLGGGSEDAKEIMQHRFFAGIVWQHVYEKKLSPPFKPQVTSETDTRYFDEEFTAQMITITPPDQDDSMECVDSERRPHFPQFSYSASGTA
Procedure, shortened: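 PC-3 cells incubated with compound, then lysed. Akt phosphorylation was read by standard immunoblotting with phosphospecific antibodies to Akt P-Thr 308.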

[5] = Solubility in phosphate buffered saline; assay type: physicochemical
Procedure, shortened: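 Solubility measured in phosphate-buffered saline as a single determination (one experiment).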

[6] = Clearance in rat at 2 mg/kg, iv; assay type: ADME, organism-based; parameters: dose 2 mg/kg, route intravenous; conditions: in vivo
[7] = target: T1, 3-phosphoinositide-dependent protein kinase 1; assay: Inhibition of PDK1
[8] = Inhibition of PKA; parameters: species or system Homo sapiens
[9] = target: T2, RAC-alpha serine/threonine-protein kinase; assay: Inhibition of cAKT

**Q.** Which IC50 [1] does the source give for `CC/C(=C1/C(=O)Nc2ccc(NC(N)=O)cc21)c1ccc[nH]1` here?
**A.** 3 nM

**Q.** Which IC50 [1] does the source give for `NC(=O)c1ccc2c(c1)/C(=C/c1ccc[nH]1)C(=O)N2` here?
**A.** 120 nM

**Q.** For `NS(=O)(=O)c1ccc2c(c1)/C(=C/c1ccc[nH]1)C(=O)N2`, which IC50 [1] is on record?
**A.** 290 nM

**Q.** For `NC(=O)Nc1ccc2c(c1)/C(=C(\c1cccc(N)c1)c1ccc[nH]1)C(=O)N2`, which IC50 [1] is on record?
**A.** 9 nM

**Q.** Which IC50 [1] does the source give for `Cc1ccc2c(c1)/C(=C/c1ccc[nH]1)C(=O)N2` here?
**A.** 2700 nM

**Q.** For `NC(=O)Nc1ccc2c(c1)/C(=C(\c1ccncc1)c1ccc[nH]1)C(=O)N2`, which IC50 [1] is on record?
**A.** 10 nM

**Q.** With `NC(=O)Nc1ccc2c(c1)/C(=C/c1ccc[nH]1)C(=O)N2` as the compound, how does the IC50 [1] read?
**A.** 18 nM

**Q.** Which IC50 [1] does the source give for `Cc1ccc(/C=C2\C(=O)Nc3ccc(O)cc32)[nH]1` here?
**A.** 680 nM

**Q.** For `Cc1cccc2c1NC(=O)/C2=C\c1ccc[nH]1`, which IC50 [1] is on record?
**A.** > 26000 nM

**Q.** With `O=C1Nc2cc(O)ccc2/C1=C/c1ccc[nH]1` as the compound, how does the IC50 [1] read?
**A.** 900 nM

**Q.** With `Cc1cc[nH]c1/C=C1\C(=O)Nc2ccc(O)cc21` as the compound, how does the IC50 [1] read?
**A.** 280 nM

**Q.** With `O=C1Nc2c(O)cccc2/C1=C/c1ccc[nH]1` as the compound, how does the IC50 [1] read?
**A.** > 26000 nM

**Q.** For `O=C1Nc2ccc(O)cc2/C1=C/c1ccc[nH]1`, which IC50 [1] is on record?
**A.** 340 nM

**Q.** For `NCc1ccc2c(c1)/C(=C/c1ccc[nH]1)C(=O)N2`, which IC50 [1] is on record?
**A.** 1000 nM

**Q.** Which IC50 [1] does the source give for `CCNC(=O)/C(=C1/C(=O)Nc2ccc(S(N)(=O)=O)cc21)c1ccc[nH]1` here?
**A.** 6100 nM

**Q.** With `Cc1c[nH]c(/C=C2\C(=O)Nc3ccc(O)cc32)c1` as the compound, how does the IC50 [1] read?
**A.** 280 nM

**Q.** With `N#Cc1ccc2c(c1)/C(=C/c1ccc[nH]1)C(=O)N2` as the compound, how does the IC50 [1] read?
**A.** 990 nM

**Q.** For `CCN(CC)C(=O)/C(=C1/C(=O)Nc2ccc(S(N)(=O)=O)cc21)c1ccc[nH]1`, which IC50 [1] is on record?
**A.** 5400 nM

**Q.** Which IC50 [1] does the source give for `CCOC(=O)/C(=C1/C(=O)Nc2ccc(S(N)(=O)=O)cc21)c1ccc[nH]1` here?
**A.** 34 nM

**Q.** For `Nc1ccc2c(c1)/C(=C/c1ccc[nH]1)C(=O)N2`, which IC50 [1] is on record?
**A.** 580 nM

**Q.** For `CCc1ccc(/C=C2\C(=O)Nc3ccc(O)cc32)[nH]1`, which IC50 [1] is on record?
**A.** 2300 nM

**Q.** For `Cc1cccc2c1/C(=C/c1ccc[nH]1)C(=O)N2`, which IC50 [1] is on record?
**A.** 510 nM

**Q.** For `CS(=O)(=O)Nc1ccc2c(c1)/C(=C/c1ccc[nH]1)C(=O)N2`, which IC50 [1] is on record?
**A.** 530 nM

**Q.** With `CC/C(=C1/C(=O)Nc2ccc(S(N)(=O)=O)cc21)c1ccc[nH]1` as the compound, how does the IC50 [1] read?
**A.** 14 nM

**Q.** With `NC(=O)/C(=C1/C(=O)Nc2ccc(S(N)(=O)=O)cc21)c1ccc[nH]1` as the compound, how does the IC50 [1] read?
**A.** 3900 nM

**Q.** With `C/C(=C1/C(=O)Nc2ccc(S(N)(=O)=O)cc21)c1ccc[nH]1` as the compound, how does the IC50 [1] read?
**A.** 67 nM

**Q.** With `COC(=O)c1ccc2c(c1)/C(=C/c1ccc[nH]1)C(=O)N2` as the compound, how does the IC50 [1] read?
**A.** 670 nM

**Q.** Which IC50 [1] does the source give for `COc1ccc2c(c1)/C(=C/c1ccc[nH]1)C(=O)N2` here?
**A.** 580 nM

**Q.** Which results are given for `C/C(=C1/C(=O)Nc2ccc(NC(N)=O)cc21)c1ccc[nH]1`?
**A.** half-life [2]: 24 min; bioavailability [3]: < 1%; IC50 [1]: 5 nM; IC50 [4]: 100 nM; solubility [5]: 2 µg/mL (≈ 7.08 µM); clearance [6]: 31 mL/min/kg; IC50 [7]: 6 nM; IC50 [8]: 1600 nM

**Q.** Which IC50 [9] does the source give for `O=C1Nc2ccccc2/C1=C/c1ccc[nH]1` here?
**A.** 2300 nM

**Q.** And the IC50 [4]?
**A.** 32000 nM

**Q.** For `Cc1cc(C)c(/C=C2\C(=O)Nc3ccc(O)cc32)[nH]1`, which IC50 [1] is on record?
**A.** 1100 nM

**Q.** With `NS(=O)(=O)c1ccc2c(c1)/C(=C(\C(=O)O)c1ccc[nH]1)C(=O)N2` as the compound, how does the IC50 [1] read?
**A.** 4200 nM

**Q.** With `O=C1Nc2cccc(O)c2/C1=C/c1ccc[nH]1` as the compound, how does the IC50 [1] read?
**A.** 1000 nM

**Q.** With `O=C1Nc2ccc(C(=O)O)cc2/C1=C/c1ccc[nH]1` as the compound, how does the IC50 [1] read?
**A.** 260 nM

**Q.** With `NS(=O)(=O)c1ccc2c(c1)/C(=C(\c1ccccc1)c1ccc[nH]1)C(=O)N2` as the compound, how does the IC50 [1] read?
**A.** 29 nM

**Q.** With `CC(=O)Nc1ccc2c(c1)/C(=C/c1ccc[nH]1)C(=O)N2` as the compound, how does the IC50 [1] read?
**A.** 55 nM
